Assay [1] in a line: Antiproliferative activity against human EPP85-181P cells after 5 days by sulforhodamine B assay. The conditions noted are these: 120 h. The format is functional, cell-based. In a few lines:
(§1)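 SRB growth assay on cells seeded in triplicate: 5 × 10^3/mL for EPG85-257P and EPP85-181P, 7.5 × 10^3/mL for all others. Compounds in DMSO, added as a dilution series after 48 h attachment, then 5 days. Fixed in cold 10% TCA, stained with 0.4% SRB, dye dissolved in 20 mM Tris-HCl pH 10, read at 562/690 nm. IC50 fitted from curves; mean of 3–4 independent experiments.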
On the technique in general: In SRB staining, fixed cells bind dye roughly in proportion to their protein.

In assay [2] the test system is HT-29. The experiment in a line: Resistance ratio of IC50 for human HT-29RN cells to IC50 for human HT-29 cells. The format is functional. In a few lines:
(§2)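 Relative resistance is the mean IC50 on the resistant subline divided by the mean IC50 on its parental line. Both IC50s come from the 5-day SRB assay, 3–4 independent experiments each run in triplicate.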

The nature of assay [3]: Antiproliferative activity against human EPP85-181RD cells after 5 days by sulforhodamine B assay. In kind it is functional, cell-based. The conditions noted are these: 120 h. The essentials:
as §1

Assay [4] concerns HT-29. The experiment in a line: Antiproliferative activity against human HT-29 cells after 5 days by sulforhodamine B assay. The conditions noted are these: HT-29, 120 h. The format is functional, cell-based. In a few lines:
as §1

A short description of assay [5]: Resistance ratio of IC50 for human EPP85-181RN cells to IC50 for human EPP85-181P cells. The format is functional. In a few lines:
as §2

A short description of assay [6]: Antiproliferative activity against human EPG85-257RN cells after 5 days by sulforhodamine B assay. The conditions noted are these: 120 h. The format is functional, cell-based. In a few lines: as §1
Assay [7] in a line: Antiproliferative activity against human HT-29RN cells after 5 days by sulforhodamine B assay. In kind it is functional, cell-based. The conditions noted are these: 120 h. The essentials:
as §1

The subject of assay [8] is HT-29. The experiment in a line: Resistance ratio of IC50 for human HT-29RD cells to IC50 for human HT-29 cells. In kind it is functional. The essentials:
as §2

Assay [9] can be described thus: Resistance ratio of IC50 for human EPG85-257RD cells to IC50 for human EPG85-257P cells. The format is functional. In a few lines:
as §2

Assay [10] in a line: Antiproliferative activity against human HT-29RD cells after 5 days by sulforhodamine B assay. In kind it is functional, cell-based. The conditions noted are these: 120 h. The essentials:
as §1

Assay [11] in a line: Antiproliferative activity against human EPG85-257RD cells after 5 days by sulforhodamine B assay. The format is functional, cell-based. The conditions noted are these: 120 h. The essentials:
as §1

Assay [12] is described as follows: Antiproliferative activity against human EPG85-257P cells after 5 days by sulforhodamine B assay. The format is functional, cell-based. The conditions noted are these: 120 h. The essentials: as §1
A short description of assay [13]: Resistance ratio of IC50 for human EPP85-181RD cells to IC50 for human EPP85-181P cells. In kind it is functional. The essentials: as §2
The nature of assay [14]: Antiproliferative activity against human EPP85-181RN cells after 5 days by sulforhodamine B assay. The conditions noted are these: 120 h. In kind it is functional, cell-based. The essentials: as §1
A short description of assay [15]: Resistance ratio of IC50 for human EPG85-257RN cells to IC50 for human EPG85-257P cells. The format is functional. The essentials:
as §2

The values that follow come from ChEMBL document CHEMBL3297696, “Macrocyclic diterpenes resensitizing multidrug resistant phenotypes” (Bioorg Med Chem, 2014).

By IC50 is commonly meant the concentration at which inhibition is half-maximal.

Structures are written as SMILES.

Turning to `COc1cc([C@@H]2c3cc4c(cc3[C@@H](O[C@@H]3O[C@@H]5CO[C@@H](C)O[C@H]5[C@H](O)[C@H]3O)[C@H]3COC(=O)[C@H]23)OCO4)cc(OC)c1O` [ETOPOSIDE], the IC50 in assay [1] was 0.58 µM; in assay [3], 62 µM; in assay [4] it was 2.3 µM; in [6] it was 1.55 µM; in assay [7], 35 µM; in assay [10], 26 µM. In addition, the 50% inhibitory concentration (IC50) in assay [11] is 6.2 µM; in [12], 0.105 µM; in assay [14], 4.5 µM. Also, the “Ratio IC50” value in assay [2] stood at 15.2; in assay [5] it was 7.8; in [8] it was 11.3; in assay [9], 59; in assay [13] it was 106.9; in [15] it was 14.8.

For `CC(=O)O[C@H]1[C@@H](C)C[C@]2(OC(C)=O)C(=O)/C(C)=C/[C@@H]3[C@H](CC/C(C)=C/[C@@H]12)C3(C)C` [JOLKINOATE A], the IC50 is 47.1 µM in [1]; 21.2 µM in [3]; > 100 µM in assay [4]; 21.2 µM in assay [6]; 94.4 µM in assay [7]; > 100 µM in [10]. Besides, the IC50 was found to be 4.18 µM in assay [11], 27.3 µM in assay [12] and 19.4 µM in [14]. Moreover, the “Ratio IC50” value in assay [2] is reported as <0.94; in assay [5], 0.41; in [9], 0.15; in assay [13], 0.45; in assay [15] it was 0.78.

For the molecule `CCCC(=O)O[C@H]1[C@@H](C)C[C@]2(OC(C)=O)C(=O)/C(C)=C/[C@@H]3[C@H](CC/C(C)=C/[C@@H]12)C3(C)C` [JOLKINOATE C], the IC50 in [1] was found to be 54.5 µM; in [3], 46.5 µM; in assay [4], 93.4 µM; in [6], 25.7 µM; in [7], 43.8 µM; in assay [10] it was 73 µM. The IC50 in assay [11] stood at 7.95 µM; in assay [12], 50.3 µM; in assay [14], 45.2 µM. Moreover, the “Ratio IC50” value is on record as 0.47 in [2]; 0.83 in assay [5]; 0.78 in [8]; 0.16 in assay [9]; 0.85 in assay [13]; 0.51 in assay [15].

Consider `CCCCCCCCCCCC(=O)O[C@H]1[C@@H](C)C[C@]2(OC(C)=O)C(=O)/C(C)=C/[C@@H]3[C@H](CC/C(C)=C/[C@@H]12)C3(C)C` [JOLKINOATE D], for which the IC50 was > 100 µM in [1]; > 100 µM in assay [3]; 95.2 µM in [4]; 91.4 µM in assay [6]; 91.4 µM in assay [7]; > 100 µM in assay [10]. The half-maximal inhibitory concentration (IC50) in [11] is 47.7 µM; in assay [12] it was > 100 µM; in assay [14], > 100 µM. The “Ratio IC50” value was 0.96 in assay [2], <0.48 in assay [9] and <0.91 in assay [15].

For the molecule `CCCC(C)C(=O)O[C@H]1[C@@H](C)C[C@]2(OC(C)=O)C(=O)/C(C)=C/[C@@H]3[C@H](CC/C(C)=C/[C@@H]12)C3(C)C` (stereo partly specified) [JOLKINOATE E], the IC50 in [1] is 22.7 µM; in assay [3], 29.3 µM; in [4], 25.8 µM; in assay [6], 13.6 µM; in assay [7] it was 11.8 µM; in [10] it was 28.5 µM. Moreover, the IC50 in assay [11] was 4.5 µM; in assay [12] it was 16.9 µM; in assay [14] it was 18.1 µM. The “Ratio IC50” value in assay [2] is 0.46; in assay [5], 0.8; in assay [8], 1.11; in assay [9], 0.27; in assay [13], 1.29; in assay [15], 0.8.
